pPAFAH FP inh = pPAFAH (human) enzyme inhibition. inhibition, % at 3.39 µM. recombinant pPAFAH, FP-rhodamine probe fluorescence polarization. Q13093. AID 463082. 330,000 compounds, 1.5% hits;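 active means inhibition above the mean inhibition across the screen plus 3 SD, cut at about 25% in these data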;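 further: inhibitors block binding of the rhodamine activity-based probe so polarization drops; 0% = enzyme with DMSO and 100% = wells lacking pPAFAH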
PAFAH2 FP inh = PAFAH2 (human) inhibition. Q99487. recombinant PAFAH2, FP-rhodamine activity probe, fluorescence polarization. inhibition, % at 3.39 µM. 340,000 compounds, 0.99% hits;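 active means inhibition above the mean over all tested compounds plus 3 SD, cut at about 30% in these data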;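 further: inhibitors block probe labeling of enzyme so polarization drops; 0% = enzyme with DMSO and 100% = wells lacking PAFAH2 protein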
PAFAH1B3 FP inh = inhibitors of human PAFAH1B3; 340,000 compounds, 0.28% hits; inhibition, % at 3.39 µM; recombinant PAFAH1B3, FP-rhodamine probe, fluorescence polarization; Q15102;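 active means inhibition above the screen-wide average of all tested compounds plus 3 SD, cut at about 25% in these data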;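 further: 0% = enzyme with DMSO only and 100% = wells lacking PAFAH1B3 protein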
Target sequence (Q15102 whole entry, looked up): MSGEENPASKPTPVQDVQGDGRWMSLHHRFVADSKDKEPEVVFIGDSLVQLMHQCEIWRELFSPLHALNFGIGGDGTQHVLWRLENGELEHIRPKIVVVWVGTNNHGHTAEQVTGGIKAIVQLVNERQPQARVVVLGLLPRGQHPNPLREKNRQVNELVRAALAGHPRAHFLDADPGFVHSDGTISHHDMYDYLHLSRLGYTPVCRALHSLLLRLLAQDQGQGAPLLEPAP
PAFAH1B2 FP inh = blocks human PAF acetylhydrolase 1b catalytic subunit 2. P68402. recombinant PAFAH1B2, FP-rhodamine activity probe, fluorescence polarization. inhibition, % at 3.39 µM. 340,000 compounds, 1.2% hits;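 active means inhibition above the mean of all tested compounds plus 3 SD, cut at about 24% in these data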;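 further: 0% = enzyme with DMSO and 100% = wells lacking PAFAH1B2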
Target sequence (P68402 whole entry, looked up): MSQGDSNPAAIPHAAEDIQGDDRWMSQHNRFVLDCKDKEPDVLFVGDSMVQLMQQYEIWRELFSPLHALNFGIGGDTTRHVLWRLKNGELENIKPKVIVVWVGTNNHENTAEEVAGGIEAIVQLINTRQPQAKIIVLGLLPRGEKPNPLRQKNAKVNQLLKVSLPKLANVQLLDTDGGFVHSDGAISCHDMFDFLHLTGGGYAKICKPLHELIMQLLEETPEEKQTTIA
HTRA1 inhibitor = blocks human HTRA1 serine peptidase; Q92743; recombinant HTRA1, FP-rhodamine activity-based probe, fluorescence polarization; inhibition, % at 5.96 µM; 340,000 compounds, 0.5% hits; AID 504803; in the data active means inhibition above about 36%;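 further: 0% = enzyme with DMSO and 100% = wells lacking enzyme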
mABHD4 FP = ABHD4 (mouse) inhibition, primary FP screen | AID 720543 | inhibition, % at 8.92 µM | 370,000 compounds, 0.54% hits | purified mABHD4, FP-Rh probe fluorescence polarization | Q8VD66;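 active means inhibition exceeding the mean over every tested compound plus 3 SD, cut at about 30% in these data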;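 further: 0% = plate median of compound wells and 100% = S159A mutant with DMSO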
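system = mouse ABHD4 enzyme, wild type | medium = HEPES pH 7.0, NaCl, Pluronic buffer | also added = FP-Rh probe | incubation = Enzyme–compound pre-incubation 45 min, then probe 60 min, both 25 °C | technique = fluorescence polarization, excitation 525 nm, emission 598 nm, BODIPY TMR filters | controls = S159A mutant high control, sample median low control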
PAFAH2 FP conf = PAFAH2 (human) inhibition, confirmed. shares compounds with PAFAH2 FP inh. AID 493030. 2,300 compounds, 65% hits. inhibition, % at 3.39 µM. recombinant PAFAH2, FP-rhodamine activity probe, fluorescence polarization;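 active means mean inhibition over three repeats above a set limit taken from the earlier primary screen, cut at about 30% in these data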;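 further: inhibitor blocks binding of rhodamine activity probe so polarization falls; 0% = enzyme with DMSO and 100% = wells lacking PAFAH2 protein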
Numbers without * were called inactive; / = not tested or not shown. Sampled rows, rich in hits. Any-hit rate of the full collection: about 2.8%.

SMILES	pPAFAH FP inh	PAFAH2 FP inh	PAFAH1B3 FP inh	PAFAH1B2 FP inh	HTRA1 inhibitor	mABHD4 FP	PAFAH2 FP conf
O=C(c1coc(=O)c(Br)c1)N1CCC(C(O)(c2ccccc2)c2ccccc2)CC1	4.8	2.5	5.7	4.4	-9.9	-2.2	/
Cc1cc(NC(=O)COC(=O)c2cc3c(s2)CCC(C)C3)no1 (stereo unspecified)	-2.0	29.9*	4.9	5.0	2.1	-13.5	27.8
CC1CC1C(=O)OCC(=O)NCc1ccccc1 (stereo unspecified)	2.3	35.6*	0.8	0.2	-1.4	8.2	25.4
CCN(C(=O)COc1cc(=O)n(CC)c2ccccc12)c1cc(Cl)ccc1OC	0.3	6.2	14.1	6.9	-2.3	0.8	/
Cc1ccc(C2C(C#N)=C(N)SC(N)=C2C#N)cc1	/	-66.8	-29.7	-15.2	-29.4	-13.5	/
Cc1cccc(C(=O)O/N=C(\N)Cc2cccc3ccccc23)c1	6.7	75.3*	-1.8	5.4	28.6	/	73.7*
COc1ccc(NC(=O)NNC(=O)c2ccc3ccccc3c2O)cc1OC	4.8	3.6	18.8	1.9	-0.6	8.7	/
CCCCCCCOC(=O)c1ccc(OC(=O)c2cccnc2)cc1	5.1	47.2*	6.1	15.5	-15.6	-19.3	31.9*
Cc1cccc(C)c1N1CCN(C(=O)N2CCOCC2)CC1	2.3	43.7*	1.5	0.8	4.8	2.3	44.0*
O=C(COC(=O)c1ccc(F)c(S(=O)(=O)N2CCOCC2)c1)NC1CCCCC1	2.2	71.2*	-1.4	2.3	4.9	-1.2	60.3*
O=C(COC(=O)c1cccc(F)c1)Nc1cccc(S(=O)(=O)N2CCOCC2)c1	/	/	/	/	0.7	-7.3	/
Cc1ccc(/C=C2\Oc3c(ccc(O)c3CN3CCN(CCO)CC3)C2=O)cc1	-3.0	17.9	3.1	-1.9	5.7	-0.4	/
CCOC(=O)c1ccccc1NC(=O)COC(=O)c1ccc(OCC(=O)N2CCOCC2)c(OCC)c1	/	34.8*	-1.1	-5.0	2.6	0.7	24.1
COc1ccccc1CCC(=O)OCC(=O)Nc1cccc(S(=O)(=O)N2CCCCC2)c1	16.6	7.3	-2.0	1.2	-22.8	-2.3	/
COC(=O)C[C@H]1CC[C@@H]2[C@@H](COc3ccc(NC(=O)C4CCCCC4)cc3C(=O)N2C)O1	/	/	/	/	/	6.7	/
COc1cc(C(=O)OCC(=O)Nc2ccc(C(C)=O)cc2)ccc1OCC(=O)N1CCOCC1	0.7	60.9*	6.4	7.2	1.5	8.8	58.1*
O=C(OCc1nc2ccccc2c(=O)[nH]1)c1cccs1	1.8	42.0*	1.2	-5.5	9.0	-2.8	29.2
Oc1ccc(/C=N/N=C/c2ccc(O)c(O)c2)cc1O	8.6	54.0*	-2.8	-0.4	30.5	26.4	13.7
CCc1ccc(S(=O)(=O)ON2C(=O)c3ccccc3C2=O)cc1	/	14.3	17.8	7.5	2.7	2.0	/
COCCNC(=S)N/N=C(\C)c1ccc(O)cc1	5.2	-4.0	3.8	1.0	1.4	-7.1	/
O=C(NC(Cc1ccccc1)C(=O)N1CCN(S(=O)(=O)c2ccccc2)CC1)c1ccccc1 (stereo unspecified)	-6.3	0.6	-7.1	8.0	-13.9	-0.8	/
COc1ccccc1-n1nnnc1SCC(=O)N1CCCC1=O	-2.3	51.4*	-3.1	3.3	5.8	8.1	42.1*
COc1cccc(/C=C/C(=O)OCC(=O)Nc2cccc(S(=O)(=O)N3CCCCC3)c2)c1OC	3.6	39.0*	-1.1	-0.9	-49.0	-32.2	54.5*
Cn1nnnc1SCC1=C(C(=O)O)N2C(=O)C(NC(=O)C3CC3c3ccccc3)C2SC1 (stereo unspecified)	0.9	44.2*	-2.6	6.7	-3.7	-0.1	6.3
CN1C(=O)c2cc(NC(=O)Nc3ccccc3)ccc2OC[C@H]2O[C@@H](CC(=O)Nc3cc(F)ccc3F)CC[C@@H]21	/	/	/	/	/	4.1	/
CCOc1ccc(-n2c(SCC(=O)Nc3cccc4ccccc34)nnc2-c2ccccc2)cc1	/	/	/	/	/	5.0	/
O=C(NCc1ccc(Cl)cc1)C1C2C=CC3(CN(Cc4ccccc4)C(=O)C13)O2 (stereo unspecified)	/	/	/	/	/	-1.5	/
CCc1cc(C(=O)Cc2cnn(-c3ccccc3)c2)c(O)cc1O	-4.8	-7.5	-1.0	0.3	-24.1	-19.7	/
O=C(COC(=O)c1ccc(O)cc1)NC1CCCC1	13.9	76.7*	5.2	-3.2	6.3	-1.2	73.4*
C=CCn1c(Cc2cccs2)nnc1SCC(=O)Nc1ccc(OCc2ccccc2)cc1	/	/	/	/	/	-8.5	/
